Source: ChEMBL document CHEMBL1145787, “Synthesis and structure-activity relationship of N-substituted 4-arylsulfonylpiperidine-4-hydroxamic acids as novel, orally active matrix metalloproteinase inhibitors for the treatment of osteoarthritis” (J Med Chem, 2003)

Assays:
[1] = test system: Oryctolagus cuniculus; experiment: Effect of compound on cartilage in surgically induced osteoarthritis (OA) model in rabbit at 15 mg/kg, value are relative to activity of RS-130830 (7.9+/-1.5) at 25 mg/kg; type: ADME, organism-based, Cartilage tissue; settings: in vivo
Summary of the method: (§1)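 Rabbits had anterior cruciate ligament transection plus meniscectomy in one knee, with sham surgery on the contralateral knee. From day 10 after surgery, groups of 12 were dosed once daily by oral gavage with vehicle, test compound or the RS-130830 reference for 4 weeks. Knee joints were then collected and scored for gross pathological changes by blinded investigators.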

[2] = Area under concentration-time curve of compound was determined in monkey at 25 mg/kg orally; type: ADME, organism-based; design: dose 25 mg/kg, route oral; settings: simiiformes, in vivo, po
Summary of the method: (§2)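 Single-dose PK in Sprague–Dawley rats, New Zealand rabbits, Beagle dogs and cynomolgus monkeys. Dosing was 25 mg/kg oral or 5 mg/kg iv. Plasma concentration–time profiles gave the apparent elimination half-life (T1/2) and the area under the concentration–time curve (AUC). Parameters are reported as means.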

[3] = Oral bioavailability of compound was determined in dog at 25 mg/kg orally; type: ADME, organism-based, Canis lupus familiaris; settings: in vivo, read-out: Bioavailabiility
[4] = Total clearance of compound was determined in rabbit at 5 mg/kg intravenously admn.; type: ADME, organism-based, Oryctolagus cuniculus; design: dose 5 mg/kg, route intravenous; settings: in vivo, iv, read-out: CLT
Summary of the method: (§3)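 Single iv dose of 5 mg/kg in Sprague–Dawley rats, New Zealand rabbits, Beagle dogs and Cynomolgus monkeys. Mean plasma pharmacokinetics: C0 is the concentration at T=0, Vdss the volume of distribution at steady state, and CLT the total clearance.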

[5] = Maximum plasma concentration of compound was determined in monkey at 25 mg/kg orally; type: ADME, organism-based; design: dose 25 mg/kg, route oral; settings: simiiformes, po
Summary of the method: (§4)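 Single oral dose of 25 mg/kg in Sprague–Dawley rats, New Zealand rabbits, Beagle dogs and Cynomolgus monkeys. Mean plasma pharmacokinetics; Cmax is the maximum plasma concentration and Tmax is the time of peak concentration.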

[6] = test system: Oryctolagus cuniculus; experiment: Effect of compound on cartilage in surgically induced osteoarthritis (OA) model in rabbit at 25 mg/kg, value are relative to activity of RS-130830 (7.9+/-1.5) at 25 mg/kg; type: ADME, organism-based, Cartilage tissue; settings: in vivo; summary of the method: as §1
[7] = Area under concentration-time curve of compound was determined in rat at 5 mg/kg intravenously admn.; type: ADME, organism-based; design: dose 5 mg/kg, route intravenous; settings: in vivo, iv, read-out: AUC 0; summary of the method: as §2
[8] = Total clearance of compound was determined in monkey at 5 mg/kg intravenously admn.; type: ADME, organism-based; design: dose 5 mg/kg, route intravenous; settings: simiiformes, in vivo, iv, read-out: CLT; summary of the method: as §3
[9] = Oral bioavailability of compound was determined in rabbit at 25 mg/kg orally; type: ADME, organism-based, Oryctolagus cuniculus; settings: in vivo, read-out: Bioavailabiility
[10] = Apparent elimination half life of compound was determined in dog at 25 mg/kg orally; type: ADME, organism-based, Canis lupus familiaris; design: dose 25 mg/kg, route oral; settings: in vivo, po; summary of the method: as §2
[11] = molecular target: T1, Matrilysin (Homo sapiens, UniProt P09237); experiment: Inhibition of Matrix metalloprotease-7
T1 sequence (P09237 whole entry): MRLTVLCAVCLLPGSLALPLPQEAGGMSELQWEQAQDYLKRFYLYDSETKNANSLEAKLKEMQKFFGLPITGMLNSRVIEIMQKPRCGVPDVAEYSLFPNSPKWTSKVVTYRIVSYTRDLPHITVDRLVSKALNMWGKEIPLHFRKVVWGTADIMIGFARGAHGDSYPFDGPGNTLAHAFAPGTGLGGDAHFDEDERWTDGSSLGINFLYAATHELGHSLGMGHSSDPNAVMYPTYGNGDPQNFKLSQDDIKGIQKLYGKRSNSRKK
Summary of the method: (§5)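 Each inhibitor concentration was tested in triplicate. IC50 came from a four-parameter logistic fit of data within a single experiment and is reported as the mean of the triplicate values.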

[12] = Volume of distribution at steady state of compound was determined in rabbit at 5 mg/kg intravenously admn.; type: ADME, organism-based, Oryctolagus cuniculus; design: dose 5 mg/kg, route intravenous; settings: in vivo, iv, read-out: Vdss; summary of the method: as §3
[13] = Maximum plasma concentration of compound was determined in dog at 25 mg/kg orally; type: ADME, organism-based, Canis lupus familiaris; design: dose 25 mg/kg, route oral; settings: po; summary of the method: as §4
[14] = Oral bioavailability of compound was determined in monkey at 25 mg/kg orally; type: ADME, organism-based; settings: simiiformes, in vivo, read-out: Bioavailabiility
[15] = Volume of distribution at steady state of compound was determined in dog at 5 mg/kg intravenously admn.; type: ADME, organism-based, Canis lupus familiaris; design: dose 5 mg/kg, route intravenous; settings: in vivo, iv, read-out: Vdss; summary of the method: as §3
[16] = Maximum plasma concentration of compound was determined in rat at 25 mg/kg orally; type: ADME, organism-based; design: dose 25 mg/kg, route oral; settings: po; summary of the method: as §4
[17] = Apparent elimination half life of compound was determined in rat at 5 mg/kg intravenously admn.; type: ADME, organism-based; design: dose 5 mg/kg, route intravenous; settings: in vivo, iv; summary of the method: as §2
[18] = Peak concentration of compound at Time = 0 was determined in dog at 5 mg/kg intravenously admn.; type: ADME, organism-based, Canis lupus familiaris; design: dose 5 mg/kg, route intravenous; settings: in vivo, iv; summary of the method: as §3
[19] = molecular target: 72 kDa type IV collagenase (Homo sapiens, UniProt P08253); experiment: Inhibition of Matrix metalloprotease-2; summary of the method: as §5
[20] = Maximum plasma concentration of compound was determined in rabbit at 25 mg/kg orally; type: ADME, organism-based, Oryctolagus cuniculus; design: dose 25 mg/kg, route oral; settings: po; summary of the method: as §4
[21] = In vivo inhibition of Matrix metalloprotease enzyme by Sponge-wrapped cartilage assay, compared to activity of RS-130830 (20+/-2) at 5 mg/kg. po. bid; type: functional
[22] = Area under concentration-time curve of compound was determined in rabbit at 25 mg/kg orally; type: ADME, organism-based, Oryctolagus cuniculus; design: dose 25 mg/kg, route oral; settings: in vivo, po; summary of the method: as §2
[23] = Peak concentration of compound at Time = 0 was determined in rabbit at 5 mg/kg intravenously admn.; type: ADME, organism-based, Oryctolagus cuniculus; design: dose 5 mg/kg, route intravenous; settings: in vivo, iv; summary of the method: as §3
[24] = Apparent elimination half life of compound was determined in monkey at 25 mg/kg orally; type: ADME, organism-based; design: dose 25 mg/kg, route oral; settings: simiiformes, in vivo, po; summary of the method: as §2
[25] = Peak concentration of compound at Time = 0 was determined in monkey at 5 mg/kg intravenously admn.; type: ADME, organism-based; design: dose 5 mg/kg, route intravenous; settings: simiiformes, in vivo, iv; summary of the method: as §3
[26] = Volume of distribution at steady state of compound was determined in rat at 5 mg/kg intravenously admn.; type: ADME, organism-based; design: dose 5 mg/kg, route intravenous; settings: in vivo, iv, read-out: Vdss; summary of the method: as §3

Sequence of 72 kDa type IV collagenase (P08253 whole entry): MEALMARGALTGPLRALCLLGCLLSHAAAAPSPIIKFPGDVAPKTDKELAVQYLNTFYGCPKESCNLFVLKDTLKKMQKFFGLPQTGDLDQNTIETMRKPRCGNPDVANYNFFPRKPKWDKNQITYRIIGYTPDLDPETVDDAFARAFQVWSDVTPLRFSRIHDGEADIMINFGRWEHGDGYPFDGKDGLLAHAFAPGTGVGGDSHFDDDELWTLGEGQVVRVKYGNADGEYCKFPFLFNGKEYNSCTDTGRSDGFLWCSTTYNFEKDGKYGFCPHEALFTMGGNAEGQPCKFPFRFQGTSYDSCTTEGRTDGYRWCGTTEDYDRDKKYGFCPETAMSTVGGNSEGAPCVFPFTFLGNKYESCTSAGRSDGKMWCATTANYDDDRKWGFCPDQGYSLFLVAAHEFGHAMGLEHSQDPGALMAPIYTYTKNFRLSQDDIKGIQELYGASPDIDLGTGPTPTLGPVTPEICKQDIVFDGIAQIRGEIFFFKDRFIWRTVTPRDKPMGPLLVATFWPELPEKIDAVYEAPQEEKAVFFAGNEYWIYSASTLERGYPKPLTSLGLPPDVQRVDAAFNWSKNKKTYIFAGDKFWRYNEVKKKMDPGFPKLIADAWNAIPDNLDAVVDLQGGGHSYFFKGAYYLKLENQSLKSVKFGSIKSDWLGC

## O=C(NO)C1(S(=O)(=O)c2ccc(Oc3ccc(Cl)cc3)cc2)CCN(Cc2ccccc2)CC1
[1]
  Average gross pathology scores+/- SE: 9.7
[2]
  AUC: 1410 µg·h/mL
[3]
  bioavailability: 47%
[4]
  clearance: 0.1 mL/min/kg
[5]
  Cmax: 50.3 µg/mL
[6]
  Average gross pathology scores+/- SE: 6.8
[7]
  AUC: 327 µg·h/mL
[8]
  clearance: 0.1 mL/min/kg
[9]
  bioavailability: 11%
[10]
  half-life: 17.6 h
[11]
  IC50: 925 nM
[12]
  Vd: 0.1 L/kg
[13]
  Cmax: 96.3 µg/mL
[14]
  bioavailability: 37%
[15]
  Vd: 0.1 L/kg
[16]
  Cmax: 75.2 µg/mL
[17]
  half-life: 4.4 h
[18]
  C0: 82 µg/mL
[19]
  IC50: 1 nM
[20]
  Cmax: 22.7 µg/mL
[21]
  inhibition in vivo at 5 mg/kg: 53%
[22]
  AUC: 363 µg·h/mL
[23]
  C0: 126 µg/mL
[24]
  half-life: 20 h
[25]
  C0: 162 µg/mL
[26]
  Vd: 0.1 L/kg
